Reference: ChEMBL document CHEMBL4038305, “Benzoxaborole Antimalarial Agents. Part 5. Lead Optimization of Novel Amide Pyrazinyloxy Benzoxaboroles and Identification of a Preclinical Candidate” (J Med Chem, 2017)

Test system: Plasmodium berghei
Assay: Antimalarial activity against Plasmodium berghei infected in Swiss Webster mouse assessed as mouse survival rate administered once daily via oral gavage for 4 consecutive days beginning 1 hr after infection measured on day 4 post infection
Type: functional
Conditions: not given
Method in brief: (§1)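 Mice given an intraperitoneal injection of P. berghei-infected erythrocytes taken from a previously infected animal. Oral dosing once daily for 4 consecutive days, starting 1 h after infection. Vehicle: polyethylene glycol 300/propylene glycol/water (weight ratio 55/25/20). Percent survival recorded daily from day 4 to day 20. Chloroquine 30 mg/kg and vehicle-only groups served as controls.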

Structure (SMILES)	ED90 [mg/kg]
Cc1c(Oc2cnc(C(=O)N3CC(O)(C4CC4)C3)cn2)ccc2c1B(O)OC2	10.3

Test system: Plasmodium falciparum
Assay: Antimalarial activity against chloroquine-resistant Plasmodium falciparum W2 infected in human erythrocytes after 48 hrs by YOYO-1 dye based flow cytometric analysis
Type: functional, cell-based
Conditions: W2, 48 h
Method in brief: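 P. falciparum W2 cultures were exposed to the compound for 48 h, with artemisinin and chloroquine as reference controls. IC50 was taken from two independent replicates.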

Structure (SMILES)	IC50 [nM]
Cc1c(Oc2cnc(C(=O)N3CC(O)(C4CC4)C3)cn2)ccc2c1B(O)OC2	51.7

Test system: Plasmodium berghei
Assay: Antimalarial activity against Plasmodium berghei infected in Swiss Webster mouse assessed as mouse survival rate at 11 mg/kg administered once daily via oral gavage for 4 consecutive days beginning 1 hr after infection measured on day 7 post infection relative to control
Type: functional
Conditions: not given
Method in brief: (§2)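 P. berghei-infected erythrocytes taken from a previously infected mouse were injected intraperitoneally. Oral dosing, once daily for 4 consecutive days, began 1 h after infection, in polyethylene glycol 300/propylene glycol/water (55/25/20 by weight). Chloroquine at 30 mg/kg was the positive control, with a vehicle-only group. Percent survival was recorded daily from day 4 to day 20.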

Structure (SMILES)	survival at 11 mg/kg [%]
Cc1c(Oc2cnc(C(=O)N3CC(O)(C4CC4)C3)cn2)ccc2c1B(O)OC2	0

Test system: Plasmodium berghei
Assay: Antimalarial activity against Plasmodium berghei infected in Swiss Webster mouse assessed as mouse survival rate at 1.2 mg/kg administered once daily via oral gavage for 4 consecutive days beginning 1 hr after infection measured on day 6 post infection relative to control
Type: functional
Conditions: not given
Method in brief: as §1

Structure (SMILES)	survival at 1.2 mg/kg [%]
Cc1c(Oc2cnc(C(=O)N3CC(O)(C4CC4)C3)cn2)ccc2c1B(O)OC2	100

Test system: Plasmodium berghei
Assay: Antimalarial activity against Plasmodium berghei infected in Swiss Webster mouse assessed as mouse survival rate at 100 mg/kg administered once daily via oral gavage for 4 consecutive days beginning 1 hr after infection measured on day 8 post infection relative to control
Type: functional
Conditions: not given
Method in brief: as §1

Structure (SMILES)	survival at 100 mg/kg [%]
Cc1c(Oc2cnc(C(=O)N3CC(O)(C4CC4)C3)cn2)ccc2c1B(O)OC2	100

Test system: Plasmodium berghei
Assay: Antimalarial activity against Plasmodium berghei infected in Swiss Webster mouse assessed as mouse survival rate at 0.1 mg/kg administered once daily via oral gavage for 4 consecutive days beginning 1 hr after infection measured on day 7 post infection relative to control
Type: functional
Conditions: not given
Method in brief: as §1

Structure (SMILES)	survival at 0.1 mg/kg [%]
Cc1c(Oc2cnc(C(=O)N3CC(O)(C4CC4)C3)cn2)ccc2c1B(O)OC2	0

Test system: Plasmodium berghei
Assay: Antimalarial activity against Plasmodium berghei infected in Swiss Webster mouse assessed as mouse survival rate at 100 mg/kg administered once daily via oral gavage for 4 consecutive days beginning 1 hr after infection measured on day 9 post infection relative to control
Type: functional
Conditions: not given
Method in brief: as §1

Structure (SMILES)	survival at 100 mg/kg [%]
Cc1c(Oc2cnc(C(=O)N3CC(O)(C4CC4)C3)cn2)ccc2c1B(O)OC2	100

Test system: Plasmodium berghei
Assay: Antimalarial activity against Plasmodium berghei infected in Swiss Webster mouse assessed as mouse survival rate at 0.4 mg/kg administered once daily via oral gavage for 4 consecutive days beginning 1 hr after infection measured on day 6 post infection relative to control
Type: functional
Conditions: not given
Method in brief: as §1

Structure (SMILES)	survival at 0.4 mg/kg [%]
Cc1c(Oc2cnc(C(=O)N3CC(O)(C4CC4)C3)cn2)ccc2c1B(O)OC2	100

Test system: Plasmodium berghei
Assay: Antimalarial activity against Plasmodium berghei infected in Swiss Webster mouse assessed as mouse survival rate at 100 mg/kg administered once daily via oral gavage for 4 consecutive days beginning 1 hr after infection measured on day 5 post infection relative to control
Type: functional
Conditions: not given
Method in brief: as §1

Structure (SMILES)	survival at 100 mg/kg [%]
Cc1c(Oc2cnc(C(=O)N3CC(O)(C4CC4)C3)cn2)ccc2c1B(O)OC2	100

Test system: Plasmodium berghei
Assay: Antimalarial activity against Plasmodium berghei infected in Swiss Webster mouse assessed as mouse survival rate at 0.4 mg/kg administered once daily via oral gavage for 4 consecutive days beginning 1 hr after infection measured on day 4 post infection relative to control
Type: functional
Conditions: not given
Method in brief: as §1

Structure (SMILES)	survival at 0.4 mg/kg [%]
Cc1c(Oc2cnc(C(=O)N3CC(O)(C4CC4)C3)cn2)ccc2c1B(O)OC2	100

Test system: Plasmodium berghei
Assay: Antimalarial activity against Plasmodium berghei infected in Swiss Webster mouse assessed as mouse survival rate at 33 mg/kg administered once daily via oral gavage for 4 consecutive days beginning 1 hr after infection measured on day 8 post infection relative to control
Type: functional
Conditions: not given
Method in brief: as §2

Structure (SMILES)	survival at 33 mg/kg [%]
Cc1c(Oc2cnc(C(=O)N3CC(O)(C4CC4)C3)cn2)ccc2c1B(O)OC2	100

Test system: Plasmodium berghei
Assay: Antimalarial activity against Plasmodium berghei infected in Swiss Webster mouse assessed as mouse survival rate at 100 mg/kg administered once daily via oral gavage for 4 consecutive days beginning 1 hr after infection measured on day 14 post infection relative to control
Type: functional
Conditions: not given
Method in brief: as §1

Structure (SMILES)	survival at 100 mg/kg [%]
Cc1c(Oc2cnc(C(=O)N3CC(O)(C4CC4)C3)cn2)ccc2c1B(O)OC2	0

Test system: Plasmodium berghei
Assay: Antimalarial activity against Plasmodium berghei infected in Swiss Webster mouse assessed as mouse survival rate at 3.7 mg/kg administered once daily via oral gavage for 4 consecutive days beginning 1 hr after infection measured on day 6 post infection relative to control
Type: functional
Conditions: not given
Method in brief: as §2

Structure (SMILES)	survival at 3.7 mg/kg [%]
Cc1c(Oc2cnc(C(=O)N3CC(O)(C4CC4)C3)cn2)ccc2c1B(O)OC2	100

Test system: Plasmodium falciparum
Assay: Antimalarial activity against chloroquine-sensitive Plasmodium falciparum 3D7 infected in human erythrocytes assessed as reduction in [3H]-hypoxanthine incorporation preincubated for 24 hrs followed by [3H]-hypoxanthine addition measured after 24 hrs by scintillation counting method
Type: functional, cell-based
Conditions: not given
Method in brief: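 P. falciparum 3D7 cultures were exposed to the compound for 48 h, with atovaquone as the reference control. IC50 was taken from three replicates.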

Structure (SMILES)	IC50 [nM]
Cc1c(Oc2cnc(C(=O)N3CC(O)(C4CC4)C3)cn2)ccc2c1B(O)OC2	134

Test system: Plasmodium berghei
Assay: Antimalarial activity against Plasmodium berghei infected in Swiss Webster mouse assessed as mouse survival rate at 100 mg/kg administered once daily via oral gavage for 4 consecutive days beginning 1 hr after infection measured on day 6 post infection relative to control
Type: functional
Conditions: not given
Method in brief: as §1

Structure (SMILES)	survival at 100 mg/kg [%]
Cc1c(Oc2cnc(C(=O)N3CC(O)(C4CC4)C3)cn2)ccc2c1B(O)OC2	100

Test system: Plasmodium berghei
Assay: Antimalarial activity against Plasmodium berghei infected in Swiss Webster mouse assessed as mouse survival rate at 0.1 mg/kg administered once daily via oral gavage for 4 consecutive days beginning 1 hr after infection measured on day 4 post infection relative to control
Type: functional
Conditions: not given
Method in brief: as §1

Structure (SMILES)	survival at 0.1 mg/kg [%]
Cc1c(Oc2cnc(C(=O)N3CC(O)(C4CC4)C3)cn2)ccc2c1B(O)OC2	100

Test system: Plasmodium berghei
Assay: Antimalarial activity against Plasmodium berghei infected in Swiss Webster mouse assessed as mouse survival rate at 11 mg/kg administered once daily via oral gavage for 4 consecutive days beginning 1 hr after infection measured on day 4 post infection relative to control
Type: functional
Conditions: not given
Method in brief: as §2

Structure (SMILES)	survival at 11 mg/kg [%]
Cc1c(Oc2cnc(C(=O)N3CC(O)(C4CC4)C3)cn2)ccc2c1B(O)OC2	100

Test system: Plasmodium berghei
Assay: Antimalarial activity against Plasmodium berghei infected in Swiss Webster mouse assessed as mouse survival rate at 0.4 mg/kg administered once daily via oral gavage for 4 consecutive days beginning 1 hr after infection measured on day 7 post infection relative to control
Type: functional
Conditions: not given
Method in brief: as §1

Structure (SMILES)	survival at 0.4 mg/kg [%]
Cc1c(Oc2cnc(C(=O)N3CC(O)(C4CC4)C3)cn2)ccc2c1B(O)OC2	0

Test system: Plasmodium berghei
Assay: Antimalarial activity against Plasmodium berghei infected in Swiss Webster mouse assessed as mouse survival rate at 0.4 mg/kg administered once daily via oral gavage for 4 consecutive days beginning 1 hr after infection measured on day 5 post infection relative to control
Type: functional
Conditions: not given
Method in brief: as §1

Structure (SMILES)	survival at 0.4 mg/kg [%]
Cc1c(Oc2cnc(C(=O)N3CC(O)(C4CC4)C3)cn2)ccc2c1B(O)OC2	100

Test system: Plasmodium berghei
Assay: Antimalarial activity against Plasmodium berghei infected in Swiss Webster mouse assessed as mouse survival rate at 33 mg/kg administered once daily via oral gavage for 4 consecutive days beginning 1 hr after infection measured on day 11 post infection relative to control
Type: functional
Conditions: not given
Method in brief: as §2

Structure (SMILES)	survival at 33 mg/kg [%]
Cc1c(Oc2cnc(C(=O)N3CC(O)(C4CC4)C3)cn2)ccc2c1B(O)OC2	40

Test system: Plasmodium berghei
Assay: Antimalarial activity against Plasmodium berghei infected in Swiss Webster mouse assessed as mouse survival rate at 11 mg/kg administered once daily via oral gavage for 4 consecutive days beginning 1 hr after infection measured on day 5 post infection relative to control
Type: functional
Conditions: not given
Method in brief: as §2

Structure (SMILES)	survival at 11 mg/kg [%]
Cc1c(Oc2cnc(C(=O)N3CC(O)(C4CC4)C3)cn2)ccc2c1B(O)OC2	100

Test system: Plasmodium berghei
Assay: Antimalarial activity against Plasmodium berghei infected in Swiss Webster mouse assessed as mouse survival rate at 100 mg/kg administered once daily via oral gavage for 4 consecutive days beginning 1 hr after infection measured on day 10 post infection relative to control
Type: functional
Conditions: not given
Method in brief: as §1

Structure (SMILES)	survival at 100 mg/kg [%]
Cc1c(Oc2cnc(C(=O)N3CC(O)(C4CC4)C3)cn2)ccc2c1B(O)OC2	100

Test system: Plasmodium berghei
Assay: Antimalarial activity against Plasmodium berghei infected in Swiss Webster mouse assessed as mouse survival rate at 1.2 mg/kg administered once daily via oral gavage for 4 consecutive days beginning 1 hr after infection measured on day 4 post infection relative to control
Type: functional
Conditions: not given
Method in brief: as §1

Structure (SMILES)	survival at 1.2 mg/kg [%]
Cc1c(Oc2cnc(C(=O)N3CC(O)(C4CC4)C3)cn2)ccc2c1B(O)OC2	100

Test system: Plasmodium berghei
Assay: Antimalarial activity against Plasmodium berghei infected in Swiss Webster mouse assessed as mouse survival rate at 3.7 mg/kg administered once daily via oral gavage for 4 consecutive days beginning 1 hr after infection measured on day 7 post infection relative to control
Type: functional
Conditions: not given
Method in brief: as §2

Structure (SMILES)	survival at 3.7 mg/kg [%]
Cc1c(Oc2cnc(C(=O)N3CC(O)(C4CC4)C3)cn2)ccc2c1B(O)OC2	0

Test system: Plasmodium berghei
Assay: Antimalarial activity against Plasmodium berghei infected in Swiss Webster mouse assessed as mouse survival rate at 0.1 mg/kg administered once daily via oral gavage for 4 consecutive days beginning 1 hr after infection measured on day 5 post infection relative to control
Type: functional
Conditions: not given
Method in brief: as §1

Structure (SMILES)	survival at 0.1 mg/kg [%]
Cc1c(Oc2cnc(C(=O)N3CC(O)(C4CC4)C3)cn2)ccc2c1B(O)OC2	100

Test system: Plasmodium berghei
Assay: Antimalarial activity against Plasmodium berghei infected in Swiss Webster mouse assessed as mouse survival rate at 3.7 mg/kg administered once daily via oral gavage for 4 consecutive days beginning 1 hr after infection measured on day 5 post infection relative to control
Type: functional
Conditions: not given
Method in brief: as §2

Structure (SMILES)	survival at 3.7 mg/kg [%]
Cc1c(Oc2cnc(C(=O)N3CC(O)(C4CC4)C3)cn2)ccc2c1B(O)OC2	100

Test system: Plasmodium berghei
Assay: Antimalarial activity against Plasmodium berghei infected in Swiss Webster mouse assessed as mouse survival rate at 33 mg/kg administered once daily via oral gavage for 4 consecutive days beginning 1 hr after infection measured on day 4 post infection relative to control
Type: functional
Conditions: not given
Method in brief: as §2

Structure (SMILES)	survival at 33 mg/kg [%]
Cc1c(Oc2cnc(C(=O)N3CC(O)(C4CC4)C3)cn2)ccc2c1B(O)OC2	100
